Data taken from ChEMBL document CHEMBL2010694, “Indolyl and dihydroindolyl N-glycinamides as potent and in vivo active NPY5 antagonists” (Bioorg Med Chem Lett, 2012).
In brackets after ≈: the same amount, converted by molar mass. Activity calls are given as the source filed them. No cut-off for these calls is given here.

Assays:
[1] = Plasma concentration in Sprague-Dawley rat at 10 mg/kg, po after 1 hr by LC-MS/MS analysis; format: ADME, organism-based; set-up: dose 10 mg/kg, route oral
Procedure, shortened: (§1)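 Male Sprague-Dawley rats (300–350 g), femoral artery cannulated; single 10 mg/kg oral dose in an appropriate vehicle, N = 3. Blood taken predose, 1, 2 and 4 h; brains then collected and stored at -80 °C. Equal portions of plasma or homogenized brain from the three rats pooled per time point, protein precipitated, quantified by LC/MS/MS.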

Rattus norvegicus = assay: Antiobesity activity in cPP-induced feeding in Sprague-Dawley rat model assessed as reduction in food intake at 0.1 to 10 mg/kg, po measured 1 hr post cpp challenge; format: functional, organism-based
Procedure, shortened: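 Rats pretreated orally at 0.1, 1 or 10 mg/kg (vehicle 20% cyclodextrin) 1 h before intracerebroventricular infusion of Y5-selective peptide agonist cPP, 0.6 nmol in normal saline; food intake recorded, n = 7–14 per group.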

MDR [2] = assay: Apparent permeability from basolateral to apical side in MDCK cells expressing MDR; format: ADME, cell-based, Canis lupus familiaris; settings: dog, MDCK-MDR1
Procedure, shortened: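 Bidirectional permeability (A–B and B–A) across a Pgp-overexpressing mdr-MDCK cell monolayer; efflux ratio derived from the two Papp values, given in 10^-6 cm/s.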

[3] = Solubility of the compound at pH 7.4; format: physicochemical; settings: buffer
Cytochrome P450 2C8 = target: T1, Cytochrome P450 2C8 (Homo sapiens, UniProt P10632); assay: Inhibition of CYP2C8; format: ADME
T1 sequence (P10632 whole entry): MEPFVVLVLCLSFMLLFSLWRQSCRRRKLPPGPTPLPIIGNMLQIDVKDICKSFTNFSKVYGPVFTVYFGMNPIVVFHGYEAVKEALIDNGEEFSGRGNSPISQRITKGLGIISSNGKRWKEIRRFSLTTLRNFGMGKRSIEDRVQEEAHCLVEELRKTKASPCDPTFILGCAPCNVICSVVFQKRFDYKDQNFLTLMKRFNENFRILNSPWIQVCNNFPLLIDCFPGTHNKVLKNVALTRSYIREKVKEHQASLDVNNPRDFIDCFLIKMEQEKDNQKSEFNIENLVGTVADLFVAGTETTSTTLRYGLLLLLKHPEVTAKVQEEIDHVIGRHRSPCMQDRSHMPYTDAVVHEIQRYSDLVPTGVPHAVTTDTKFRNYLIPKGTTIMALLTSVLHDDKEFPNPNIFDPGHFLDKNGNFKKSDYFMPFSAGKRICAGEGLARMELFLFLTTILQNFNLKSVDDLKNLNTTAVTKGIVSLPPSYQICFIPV

[4] = Tmax in Sprague-Dawley rat plasma at 2 mg/kg, po and 1 mg/kg, iv after 24 hrs wash out period by HPLC analysis; format: ADME, organism-based
Procedure, shortened: (§2)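 Male Sprague-Dawley rats (200–250 g), jugular and carotid artery cannulated; compound dissolved in 20% beta cyclodextrin, pH adjusted with methane sulfonic acid. Serial blood sampled at 12 time points over 24 h post dose by automated sampler; plasma from centrifugation analysed by HPLC; PK parameters by non-compartmental analysis of plasma concentration–time profile.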

[5] = Cmax in Sprague-Dawley rat plasma at 2 mg/kg, po and 1 mg/kg, iv after 24 hrs wash out period by HPLC analysis; format: ADME, organism-based; procedure, shortened: as §2
Plasma = assay: Plasma concentration in Sprague-Dawley rat at 10 mg/kg, po by LC-MS/MS analysis; format: ADME, organism-based; set-up: dose 10 mg/kg, route oral; settings: in vivo; procedure, shortened: as §1
[6] = Plasma concentration in cPP-induced feeding Sprague-Dawley rat model at 0.1 mg/kg, po after 1 hr; format: ADME, organism-based; set-up: dose 0.1 mg/kg, route oral
Procedure, shortened: (§3)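 Satellite animals from the cPP feeding study dosed orally at 0.1, 1 or 10 mg/kg; plasma (ng/mL) and brain (ng/g) levels measured 1 h after dosing.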

[7] = Clearance in Sprague-Dawley rat blood at 2 mg/kg, po and 1 mg/kg, iv after 24 hrs wash out period by HPLC analysis; format: ADME, organism-based; settings: whole blood; procedure, shortened: as §2
[8] = Protein binding in human; format: ADME, organism-based; settings: plasma, read-out: PB (converted)
[9] = Volume of distribution at steady state in Sprague-Dawley rat plasma at 2 mg/kg, po and 1 mg/kg, iv after 24 hrs wash out period by HPLC analysis; format: ADME, organism-based; settings: read-out: Vdss; procedure, shortened: as §2
[10] = Plasma concentration in cPP-induced feeding Sprague-Dawley rat model at 10 mg/kg, po after 1 hr; format: ADME, organism-based; set-up: dose 10 mg/kg, route oral; procedure, shortened: as §3
Liver microsomes = assay: Intrinsic clearance in rat liver microsomes at 1 uM by LC/MS analysis; format: ADME, Microsome
Procedure, shortened: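 Compound incubated with human or rat liver microsomes; reaction quenched with acetonitrile, centrifuged, and remaining drug in supernatant measured by LC/MS to estimate T1/2, from which intrinsic clearance was derived.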

[11] = Lipophilicity, log D of the compound at pH 7.4; format: physicochemical; settings: buffer
Cytochrome P450 1A2 = target: T2, Cytochrome P450 1A2 (Homo sapiens, UniProt P05177); assay: Inhibition of CYP1A2; format: ADME
T2 sequence (P05177 whole entry): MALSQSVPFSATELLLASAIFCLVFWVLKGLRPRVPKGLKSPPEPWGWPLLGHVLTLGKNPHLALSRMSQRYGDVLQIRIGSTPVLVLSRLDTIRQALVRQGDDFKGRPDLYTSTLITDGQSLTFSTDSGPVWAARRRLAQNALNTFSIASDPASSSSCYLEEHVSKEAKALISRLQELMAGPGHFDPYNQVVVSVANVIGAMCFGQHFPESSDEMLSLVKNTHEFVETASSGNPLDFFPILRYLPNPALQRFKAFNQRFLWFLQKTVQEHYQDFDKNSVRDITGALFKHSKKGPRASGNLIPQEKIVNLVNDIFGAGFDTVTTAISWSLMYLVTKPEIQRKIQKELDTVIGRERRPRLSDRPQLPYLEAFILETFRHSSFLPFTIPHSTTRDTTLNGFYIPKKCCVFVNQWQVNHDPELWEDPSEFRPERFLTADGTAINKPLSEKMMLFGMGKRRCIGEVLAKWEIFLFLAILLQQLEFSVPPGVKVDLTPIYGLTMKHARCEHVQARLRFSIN

Brain = assay: Drug uptake in Sprague-Dawley rat brain at 10 mg/kg, po by LC-MS/MS analysis; format: ADME, organism-based; set-up: dose 10 mg/kg, route oral; settings: in vivo, read-out: Drug uptake; procedure, shortened: as §1
Cytochrome P450 3A4 = Cytochrome P450 3A4 (Homo sapiens, UniProt P08684); assay: Inhibition of CYP3A4; format: ADME
[12] = Drug uptake in cPP-induced feeding Sprague-Dawley rat model brain at 1 mg/kg, po after 1 hr; format: ADME, organism-based; set-up: dose 1 mg/kg, route oral; settings: read-out: Drug uptake; procedure, shortened: as §3
MDR [13] = assay: Efflux ratio of permeability from basolateral to apical side over apical to basolateral side in MDCK cells expressing MDR; format: ADME, cell-based, Canis lupus familiaris; settings: dog, MDCK-MDR1
Procedure, shortened: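 Bidirectional permeability measured across a Pgp-overexpressing mdr-MDCK cell monolayer, apical-to-basolateral and basolateral-to-apical. Apparent permeability (Papp, 10^-6 cm/s) was determined in each direction, and the efflux ratio was taken as Papp B–A over Papp A–B.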

Cytochrome P450 2C19 = Cytochrome P450 2C19 (Homo sapiens, UniProt P33261); assay: Inhibition of CYP2C19; format: ADME
[14] = Absolute oral bioavailability in Sprague-Dawley rat at 2 mg/kg after 24 hrs wash out period by HPLC analysis; format: ADME, organism-based; settings: in vivo; procedure, shortened: as §2
[15] = Clearance in Sprague-Dawley rat plasma at 2 mg/kg, po and 1 mg/kg, iv after 24 hrs wash out period by HPLC analysis; format: ADME, organism-based; procedure, shortened: as §2
[16] = Drug uptake in cPP-induced feeding Sprague-Dawley rat model brain at 0.1 mg/kg, po after 1 hr; format: ADME, organism-based; set-up: dose 0.1 mg/kg, route oral; settings: read-out: Drug uptake; procedure, shortened: as §3

Chain of Cytochrome P450 3A4 (P08684 whole entry): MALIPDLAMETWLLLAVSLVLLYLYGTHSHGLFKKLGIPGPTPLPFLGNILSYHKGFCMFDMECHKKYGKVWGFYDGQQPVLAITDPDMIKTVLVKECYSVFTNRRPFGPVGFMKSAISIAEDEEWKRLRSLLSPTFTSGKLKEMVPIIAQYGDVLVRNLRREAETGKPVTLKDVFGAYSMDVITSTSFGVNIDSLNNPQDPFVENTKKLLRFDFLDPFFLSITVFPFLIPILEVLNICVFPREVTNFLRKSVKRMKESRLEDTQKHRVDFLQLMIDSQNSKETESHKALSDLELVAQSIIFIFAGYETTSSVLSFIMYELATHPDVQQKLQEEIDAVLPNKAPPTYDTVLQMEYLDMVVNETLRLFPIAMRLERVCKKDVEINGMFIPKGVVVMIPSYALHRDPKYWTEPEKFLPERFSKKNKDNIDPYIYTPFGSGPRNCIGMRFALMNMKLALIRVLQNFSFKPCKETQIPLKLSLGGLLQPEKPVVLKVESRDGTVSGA
Chain of Cytochrome P450 2C19 (P33261 whole entry): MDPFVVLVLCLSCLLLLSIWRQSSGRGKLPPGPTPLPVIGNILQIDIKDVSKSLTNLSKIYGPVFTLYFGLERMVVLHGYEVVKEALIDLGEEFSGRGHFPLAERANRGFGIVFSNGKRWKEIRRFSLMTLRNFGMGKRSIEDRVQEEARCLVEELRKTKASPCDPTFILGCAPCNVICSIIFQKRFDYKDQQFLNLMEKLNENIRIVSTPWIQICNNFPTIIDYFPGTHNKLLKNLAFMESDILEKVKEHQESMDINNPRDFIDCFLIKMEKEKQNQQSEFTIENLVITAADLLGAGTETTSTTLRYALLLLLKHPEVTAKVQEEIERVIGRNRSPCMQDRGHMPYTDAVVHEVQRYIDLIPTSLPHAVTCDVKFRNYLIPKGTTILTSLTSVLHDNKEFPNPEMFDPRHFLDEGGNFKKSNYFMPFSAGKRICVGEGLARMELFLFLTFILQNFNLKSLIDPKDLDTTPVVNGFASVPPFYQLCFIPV

concentration at 1 h [1]: 5.47 µM
Papp B→A (MDR [2]): 60.1 ×10⁻⁶ cm/s
solubility [3]: 154 µM (≈ 65.9 µg/mL)
IC50 (Cytochrome P450 2C8): 8.2 µM
Tmax [4]: 48 min
Cmax [5]: 700 ng/mL
concentration (Plasma): 5.61 µM
concentration at 1 h [6]: 76 ng/mL
clearance [7]: 23.3 mL/min/kg
fraction unbound [8]: 0.009
Vd [9]: 1.9 L/kg
concentration at 1 h [10]: 1700 ng/mL
CLH (Liver microsomes): 49 mL/min
logD [11]: 3
IC50 (Cytochrome P450 1A2): > 40 µM
concentration (Brain): 0.304 µM
IC50 (Cytochrome P450 3A4): 0.7 µM
concentration at 1 h [12]: 104 ng/g
efflux ratio (MDR [13]): 26
IC50 (Cytochrome P450 2C19): > 40 µM
bioavailability [14]: 100%
clearance [15]: 25 mL/min/kg
concentration at 1 h [16]: 11 ng/g
Compound: CC(C)S(=O)(=O)NC[C@H]1CC[C@H](NC(=O)CN2CCc3cc(Cl)ccc32)CC1
Activity (Rattus norvegicus): Active
